According to ChEMBL document CHEMBL2396535, “Synthesis and biological evaluation of 18F-labled 2-phenylindole derivatives as PET imaging probes for β-amyloid plaques” (Bioorg Med Chem, 2013):
Active and inactive are the calls of the source. The rule behind the calls is not given here.

Tests used:
[1] = target: Amyloid-beta precursor protein (Homo sapiens, UniProt P05067); test: Displacement of [125I]IMPY from amyloid beta (1 to 42) (unknown origin) after 3 hrs by gamma counting analysis
Outline: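 Test compound ranged over 10^-4 to 10^-8.5 in ethanol, in 0.05% BSA, 1 mL total. Incubation was 3 h at room temperature, then GF/B filtration and gamma counting. IC50 came from three independent experiments, and Ki was derived by Cheng–Prusoff.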

[2] = Ratio of drug level in brain to blood in ICR mouse after 2 mins; assay type: ADME, tissue-based; conditions: brain and blood, read-out: BBR
Outline: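 Male ICR mice (5 weeks) received the ¹⁸F tracer (740–1110 kBq/mL) in saline with 10% EtOH by tail-vein injection. Five mice per time point were sacrificed at 2, 10, 30 and 60 min. Organs were removed, weighed and gamma-counted, and expressed as %ID/g. The ratio is brain %ID/g over blood %ID/g at 2 min.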

Brain = test: Ratio of drug level in brain after 2 mins to drug level in brain after 60 mins in ICR mouse; assay type: ADME, tissue-based; conditions: in vivo
Outline: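 Male normal ICR mice (5 weeks old), n = 5 per time point, received a tail-vein injection of [18F] tracer (740–1110 kBq/mL) in saline containing 10% EtOH. Mice were sacrificed at 2, 10, 30 and 60 min. Organs were removed, weighed and gamma-counted, and data were expressed as %ID/g.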

Mus musculus [3] = organism: Mus musculus; test: Binding affinity to amyloid beta in transgenic C57BL/6 mouse cortex harboring APPswe and PSEN1 double mutation at 185 to 370 kBq after 1 hr by thioflavin-S staining-based assay; conditions: tested as the 18F-labelled form
Outline: (§1)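 Paraffin-embedded brain sections from male APPswe/PSEN1 transgenic C57BL6 mice (11 months old) and wild-type C57BL6 controls (11 months old) were incubated with [18F] tracer (185–370 kBq) for 1 h at room temperature, washed with 40% EtOH, dried and exposed to an imaging plate for 1 h. Plaques were confirmed on the same sections by thioflavin-S (0.125%) fluorescent staining.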

Mus musculus [4] = organism: Mus musculus; test: Binding affinity to amyloid beta in transgenic C57BL/6 mouse cortex harboring APPswe and PSEN1 double mutation at 185 to 370 kBq after 1 hr by autoradiographic analysis; conditions: tested as the 18F-labelled form; outline: as §1
Mus musculus [5] = organism: Mus musculus; test: Binding affinity to amyloid beta in transgenic C57BL/6 mouse hippocampus harboring APPswe and PSEN1 double mutation at 185 to 370 kBq after 1 hr by autoradiographic analysis; assay type: tissue-based; conditions: tested as the 18F-labelled form; outline: as §1
Mus musculus [6] = organism: Mus musculus; test: Binding affinity to amyloid beta in wild-type C57BL/6 mouse brain at 185 to 370 kBq after 1 hr by autoradiographic analysis; assay type: tissue-based; conditions: tested as the 18F-labelled form; outline: as §1
Mus musculus [7] = organism: Mus musculus; test: Binding affinity to amyloid beta in transgenic C57BL/6 mouse cerebellum harboring APPswe and PSEN1 double mutation at 185 to 370 kBq after 1 hr by autoradiographic analysis; assay type: tissue-based; conditions: tested as the 18F-labelled form; outline: as §1
Mus musculus [8] = organism: Mus musculus; test: Binding affinity to amyloid beta in transgenic C57BL/6 mouse hippocampus harboring APPswe and PSEN1 double mutation at 185 to 370 kBq after 1 hr by thioflavin-S staining-based assay; assay type: tissue-based; conditions: tested as the 18F-labelled form; outline: as §1
Mus musculus [9] = organism: Mus musculus; test: Binding affinity to amyloid beta in transgenic C57BL/6 mouse cerebellum harboring APPswe and PSEN1 double mutation at 185 to 370 kBq after 1 hr by thioflavin-S staining-based assay; assay type: tissue-based; conditions: tested as the 18F-labelled form; outline: as §1

Sequence of Amyloid-beta precursor protein (P05067 whole entry): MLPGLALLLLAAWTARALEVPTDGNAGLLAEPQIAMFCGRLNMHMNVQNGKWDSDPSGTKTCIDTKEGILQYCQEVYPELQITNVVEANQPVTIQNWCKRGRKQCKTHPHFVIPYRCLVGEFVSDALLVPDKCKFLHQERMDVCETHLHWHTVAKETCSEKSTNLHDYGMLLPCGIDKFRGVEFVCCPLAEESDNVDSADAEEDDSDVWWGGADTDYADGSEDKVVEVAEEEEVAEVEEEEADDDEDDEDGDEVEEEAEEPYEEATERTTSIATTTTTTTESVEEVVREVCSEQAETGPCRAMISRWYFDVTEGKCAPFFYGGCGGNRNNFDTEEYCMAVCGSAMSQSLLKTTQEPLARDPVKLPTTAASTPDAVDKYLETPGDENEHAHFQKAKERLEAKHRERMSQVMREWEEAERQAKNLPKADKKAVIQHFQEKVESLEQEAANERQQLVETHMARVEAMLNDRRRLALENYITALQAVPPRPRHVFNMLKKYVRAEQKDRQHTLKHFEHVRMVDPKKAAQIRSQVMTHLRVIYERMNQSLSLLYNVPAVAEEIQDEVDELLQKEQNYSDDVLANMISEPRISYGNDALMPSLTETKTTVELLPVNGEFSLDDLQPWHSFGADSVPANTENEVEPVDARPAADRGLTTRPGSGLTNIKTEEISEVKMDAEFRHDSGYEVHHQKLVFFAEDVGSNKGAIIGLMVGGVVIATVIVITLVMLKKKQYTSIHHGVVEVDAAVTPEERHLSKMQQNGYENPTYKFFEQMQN

Compound | Ki [1] [nM] | Kp at 2 min [2] | Ratio (Brain) | also measured
CN(CCF)c1ccc(-c2cc3ccccc3n2C)cc1 | 117 |  |  | 
OCCOc1ccc(-c2cc3cc([125I])ccc3[nH]2)cc1 |  | 0.52 | 1.17 | 
COc1ccc(-c2cc3cc([125I])ccc3[nH]2)cc1 |  | 0.59 | 1.82 | 

The next lines start with results.

Ki [1] [nM] | Kp at 2 min [2] | Ratio (Brain) | Compound | also measured
28.4 |  |  | CN(CCF)c1ccc(-c2cc3ccccc3[nH]2)cc1 | Activity (Mus musculus [3]): Active; Activity (Mus musculus [4]): Active; Activity (Mus musculus [5]): Active; Activity (Mus musculus [6]): inactive; Activity (Mus musculus [7]): Active; Activity (Mus musculus [8]): Active; Activity (Mus musculus [9]): Active
79.7 |  |  | CN(CCCF)c1ccc(-c2cc3ccccc3n2C)cc1 | 
31.5 |  |  | CN(CCCF)c1ccc(-c2cc3ccccc3[nH]2)cc1 | 
